ChEMBL document CHEMBL5038610, “Ligand-based rational design, synthesis and evaluation of novel potential chemical chaperones for opsin” (Eur J Med Chem, 2021)
Calls of active or inactive are those of the source. The rule behind the calls is not given here.

Tests used:
Bos taurus = organism: Bos taurus; assay: Binding affinity to bovine opsin assessed as rate constant preincubated for 30 mins followed by […] addition and measured after 30 mins by UV-visible spectra method; conditions: time 60.0 min
Procedure, shortened: (§1)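 Opsin from bovine rod outer segments diluted to ~20-25 μM in PBS with 1% N-dodecyl-β-maltoside. Bleached with 532 nm green light, then pre-incubated with compound for 30 min at room temperature. 9-cis-retinal added, equimolar to opsin. Isorhodopsin formation read at 485 nm over 0–29 min. One-phase association fit gives the pseudo-first-order k, compared with DMSO vehicle. At least three repeats.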

U2OS [1] = assay: Effect on His-tagged human P23H rhodopsin expressed in U2OS cells assessed as increase localization of P23H rhodopsin using […] as substrate at 17 to 20 uM incubated for overnight and measured by immunofluorescence microscopy analysis; type: functional, cell-based; conditions: dose 17-20 µM, time 12.0 hrs
Procedure, shortened: (§2)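 U2OS cells stably carrying C-terminal His-tagged human P23H rhodopsin, grown on polylysine coverslips. Incubated overnight in the dark with 1 μg/mL tetracycline plus compound at 17 or 20 μM (DMSO ≤0.1%); 9-cis-retinal at 5 μM serves as control. Cells fixed in 4% PFA. Surface rhodopsin stained with RetP1 before permeabilisation, total rhodopsin with anti-His after 0.1% Triton. Epifluorescence imaging, 3 independent experiments.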

HepG2 = assay: Cytotoxicity against human HepG2 cells assessed as reduction in cell viability at 25 uM measured after 24 hrs by Cell-titre blue assay; type: toxicity, cell-based; conditions: hepg2, 24 h
Procedure, shortened: (§3)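 HepG2 (DMEM) or ARPE-19 (DMEM/F12) cells seeded at 1 × 10⁴ per well. Next day given medium with 2% FBS and 1 g/L glucose containing 25 μM compound, for 24 h at 37 °C. CellTiter Blue then added for 4 h; fluorescence read at 560/590 nm. Viability expressed as % of DMSO-treated cells; at least three independent measurements.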

ARPE-19 = assay: Cytotoxicity against human ARPE-19 cells assessed as reduction in cell viability at 25 uM measured after 24 hrs by Cell-titre blue assay; type: toxicity, cell-based; conditions: arpe-19, 24 h; procedure, shortened: as §3
[2] = Half life of compound; type: physicochemical
U2OS [3] = assay: Effect on His-tagged human P23H rhodopsin expressed in U2OS cells assessed as increase localization of P23H rhodopsin using […] as substrate at 17 uM incubated for overnight and measured by immunofluorescence microscopy analysis; type: cell-based; conditions: time 12.0 hrs; procedure, shortened: as §2
Rhodopsin (Bos taurus) = Rhodopsin (Bos taurus) (UniProt P02699); assay: Binding affinity to bovine rhodopsin assessed as rate constant preincubated for 30 mins followed by […] addition and measured after 30 mins by UV-visible spectra method; conditions: time 60.0 min; procedure, shortened: as §1
Chain of Rhodopsin (Bos taurus) (P02699 whole entry): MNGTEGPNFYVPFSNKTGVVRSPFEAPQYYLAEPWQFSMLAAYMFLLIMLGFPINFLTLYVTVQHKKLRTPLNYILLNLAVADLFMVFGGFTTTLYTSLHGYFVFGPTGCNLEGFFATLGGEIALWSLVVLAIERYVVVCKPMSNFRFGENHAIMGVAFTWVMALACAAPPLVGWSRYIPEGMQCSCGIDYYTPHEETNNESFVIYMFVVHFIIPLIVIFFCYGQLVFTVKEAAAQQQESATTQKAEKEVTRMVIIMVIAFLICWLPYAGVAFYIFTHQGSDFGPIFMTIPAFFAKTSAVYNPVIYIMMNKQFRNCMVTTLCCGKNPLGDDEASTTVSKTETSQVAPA

K (Bos taurus) | Compound | Activity (U2OS [1]) | Activity (HepG2) | Activity (ARPE-19) | other results
0.41 min⁻¹ | O=Cc1ccc(N2CCN(C(=O)c3cc(C(F)(F)F)cc(C(F)(F)F)c3)CC2)cc1 | Active | Non-Toxic | Non-Toxic | –
0.62 min⁻¹ | C=CC(=O)Nc1ccc(CNC(=O)c2c(C)cccc2C)cc1 | – | Non-Toxic | Non-Toxic | –
– | C=CC(=O)Nc1ccc(NC(=O)c2cc(C(F)(F)F)cc(C(F)(F)F)c2)cc1 | Active | – | – | –
0.64 min⁻¹ | O=Cc1ccc(C(=O)N2CCN(c3cc(C(F)(F)F)cc(C(F)(F)F)c3)CC2)cc1 | Active | Non-Toxic | Non-Toxic | –
– | Cc1cccc(C)c1C(=O)N1CCN(c2ccc(C(=O)O)cc2)CC1 | Active | – | – | –
– | Cc1cccc(C)c1N1CCN(C(=O)c2ccc(C(N)=O)cc2)CC1 | – | Non-Toxic | Non-Toxic | –
0.61 min⁻¹ | Cc1cccc(C)c1-c1ccc(CNc2ccc(C(N)=O)cc2)o1 | – | – | – | –
– | Cc1cccc(C)c1N1CCN(C(=O)c2ccc(C#N)cc2)CC1 | Active | – | – | –
0.63 min⁻¹ | CC1=C(/C=C/C(=O)N2CCC(C#N)CC2)C(C)(C)CCC1 | – | 50% | – | –
0.59 min⁻¹ | CC1=C(CNc2ccc(C(N)=O)cc2)C(C)(C)CCC1 | Active | – | – | –
0.2 min⁻¹ | CC(=O)/C=C/C1=C(C)CCCC1(C)C [BETA-IONONE] | – | Non-Toxic | Non-Toxic | half-life [2]: 3.6 min
– | CC1=C(/C=C/C(=O)N2CCC(C(N)=O)CC2)C(C)(C)CCC1 | Active | – | – | –
– | Cc1cccc(C)c1/C=C/C(=O)NCc1ccc(C(=O)O)cc1 | Active | – | – | –
– | O=C(O)c1ccc(COC(=O)c2cc(C(F)(F)F)cc(C(F)(F)F)c2)cc1 | – | Non-Toxic | Non-Toxic | Activity (U2OS [3]): Active; K (Rhodopsin (Bos taurus)): 0.62 min⁻¹
0.31 min⁻¹ | CC1=C(CNc2ccc(C#N)cc2)C(C)(C)CCC1 | – | 25% | – | Activity (U2OS [3]): Active
– | CC1=C(CNc2ccc(C(=O)O)cc2)C(C)(C)CCC1 | Active | – | – | –
– | Cc1cccc(C)c1NC(=O)/C=C/c1ccc(C=O)cc1 | Active | Non-Toxic | Non-Toxic | –
– | CC1=C(/C=C/C(C)N2CCc3cc(C=O)ccc3C2)C(C)(C)CCC1 (stereo unspecified) | – | Non-Toxic | Non-Toxic | –
– | C=C(C(=O)Nc1ccc(NC(=O)c2c(C)cccc2C)cc1)C(F)(F)F | Active | – | – | –
– | C=CC(=O)Nc1ccc(NC(=O)c2c(C)cccc2C)cc1 | Active | – | – | –
– | CC1=C(/C=C/C(=O)N2CCC(NC=O)CC2)C(C)(C)CCC1 | Active | – | – | –
0.62 min⁻¹ | NC(=O)c1ccc(N2CCN(C(=O)c3cc(C(F)(F)F)cc(C(F)(F)F)c3)CC2)cc1 | Active | Non-Toxic | Non-Toxic | –
– | O=Cc1ccc(COC(=O)c2cc(C(F)(F)F)cc(C(F)(F)F)c2)cc1 | – | Non-Toxic | Non-Toxic | Activity (U2OS [3]): Active; K (Rhodopsin (Bos taurus)): 0.44 min⁻¹
